Three molecules from ChEMBL document CHEMBL1158007, “Steroidal glycosides from the bulbs of Allium jesdianum” (J Nat Prod, 1999) can be followed below.

SMILES strings stand for the structures. Active and inactive are the calls of the source. No cut-off for these calls is given here.

In the test the test system is HL-60. The test is described as follows: Cytotoxicity against human HL-60 cells after 72 hrs by MTT assay. Type of test: functional, cell-based. Summed up: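 HL-60 cells grown in RPMI 1640 with 10% FBS, L-glutamine, penicillin and streptomycin, seeded at 3 × 10^4 cells/mL, and preincubated 24 h at 37 °C in 5% CO2. Sample in EtOH-H2O (1:1) added to a final 0.01-10 µg/mL, with vehicle-only controls, for 72 h. MTT added for 4 h, then formazan dissolved in DMSO and read at 550 nm. IC50 taken from the dose-response curve.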
Background: Tetrazolium dyes change colour on reduction, which living cells bring about.

Regarding `C[C@@H]1CC[C@@]2(OC1)O[C@H]1C[C@H]3[C@@H]4C[C@H](O)[C@H]5C[C@@H](O[C@@H]6O[C@H](CO)[C@H](O[C@@H]7O[C@H](CO)[C@@H](O)[C@H](O[C@@H]8OC[C@@H](O)[C@H](O)[C@H]8O)[C@H]7O[C@@H]7O[C@H](CO)[C@@H](O)[C@H](O)[C@H]7O)[C@H](O)[C@H]6O)[C@H](O)C[C@]5(C)[C@H]4CC[C@]3(C)[C@H]1[C@@H]2C`, the IC50 (as a rule, the concentration needed to halve the response being measured) (HL-60, 72 h) is more than 10 mg/L. For the molecule `CC(C)CC[C@H](O)[C@@H](C)[C@H]1[C@@H](O[C@@H]2O[C@H](CO)[C@@H](O)[C@H](O)[C@H]2O)C[C@H]2[C@@H]3CC=C4C[C@@H](O)C[C@@H](O[C@@H]5O[C@@H](C)[C@H](O)[C@@H](O)[C@H]5O)[C@]4(C)[C@H]3CC[C@]12C`, the outcome was inactive. Turning to `CC(C)CC[C@H](O)[C@@H](C)[C@H]1[C@@H](O[C@@H]2O[C@H](CO)[C@@H](O)[C@H](O)[C@H]2O)C[C@H]2[C@@H]3CC=C4C[C@@H](O)C[C@@H](O[C@@H]5O[C@H](CO)[C@@H](O)[C@H](O)[C@H]5O)[C@]4(C)[C@H]3CC[C@]12C`, the result was inactive.
